Measured values reported in ChEMBL document CHEMBL2093137, “WHO-TDR NTD Screening”.
≈ marks a conversion by molar mass, not a printed value.

Columns and labels:
[1] = system: Leishmania infantum; experiment: WHO-TDR: Leishmaniasis; format: functional, organism-based, Mus musculus; conditions: Macrophage
Procedure, shortened: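 Values are IC50 figures for antiparasitic potency. They come from a whole-organism screen of a 10,000-compound diverse Life Chemicals library against Leishmania infantum MHOM/MA(BE)/67 amastigotes inside murine peritoneal macrophage host cells.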

[2] = system: Schistosoma mansoni; experiment: WHO-TDR: Schistosomiasis; format: functional; design: concentration or dose not given beside the values
Procedure, shortened: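 Whole-organism screen of a 10,000-compound diverse library from Life Chemicals, filtered for drug-likeness and reactive groups, against larval and/or adult worms of Schistosoma mansoni Puerto Rican strain. The assay followed previously published standard procedures, with a reference drug as positive control. Activity is reported as percent inhibition and as IC50.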

[3] = system: Trypanosoma brucei brucei; experiment: WHO-TDR: Human African Trypanosomiasis (HAT); format: functional, organism-based; conditions: Squib-427
Procedure, shortened: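 Values are IC50 figures for antiparasitic potency. They come from a whole-organism screen of 10,000 diverse Life Chemicals compounds against bloodstream-form Trypanosoma brucei (Squib 427 strain).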

[4] = system: Brugia malayi; experiment: (§1) WHO-TDR: Lymphatic Filariasis; format: functional; design: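 tested at 10 µM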
Procedure, shortened: (§2)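 Whole-organism screen of a 10,000-compound diverse library from Life Chemicals, filtered for drug-likeness and reactive groups, against Brugia malayi microfilariae. The assay followed previously published standard procedures, with reference drugs as positive controls. Activity is reported as percent inhibition and as IC50.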

[5] = system: Brugia malayi; experiment: as §1; format: functional; design: concentration or dose not given beside the values; procedure, shortened: as §2; remark: listed apart in the source
[6] = system: Brugia malayi; experiment: as §1; format: functional, organism-based; procedure, shortened: as §2
[7] = system: Plasmodium falciparum K1; experiment: WHO-TDR: Malaria; format: functional, organism-based, Homo sapiens; conditions: Erythrocyte
Procedure, shortened: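 Values are IC50 figures for antiplasmodial potency. They come from a whole-organism screen of 10,000 diverse Life Chemicals compounds against Plasmodium falciparum K1 growing inside human red blood cells, run by previously published standard procedures.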

[8] = system: Trypanosoma cruzi; experiment: WHO-TDR: Chagas disease; format: functional, organism-based, Homo sapiens; conditions: MRC5
Procedure, shortened: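 A diverse library of 10,000 compounds from Life Chemicals, filtered for drug-likeness and reactive groups, was screened against intracellular amastigotes of Trypanosoma cruzi Tulahuen CL2 beta-galactosidase strain. The parasites were grown in MRC-5SV2 human lung fibroblast host cells, and a reference drug served as positive control under previously published standard procedures. Antiparasitic potency is given as IC50.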

[9] = WHO-TDR: Cytotoxicity; format: toxicity, cell-based; conditions: human, MRC5 cells
[10] = system: Onchocerca lienalis; experiment: (§3) WHO-TDR: Onchocerciasis; format: functional; design: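 at 12.5 µM on microfilariae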
Procedure, shortened: as §2, with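 “microfilariae of Onchocerca ochengi or Onchocerca lienalis, used as animal-pathogen stand-ins for the human parasite.” for “Brugia malayi microfilariae.”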

[11] = system: Onchocerca ochengi; experiment: as §3; format: functional; design: concentration or dose not given beside the values;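 also: at 12.5 µM on microfilariae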
Procedure, shortened: as §2, with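 “microfilariae of Onchocerca ochengi or Onchocerca lienalis, used as animal-pathogen stand-ins for the human parasite.” for “Brugia malayi microfilariae.”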

SMILES | IC50 [1] | IC50 [3] | IC50 [6] | IC50 [7] | % Inhibition [2] | % Inhibition [4] | % Inhibition [5] | IC50 [8] | IC50 [9] | % Inhibition [10] | % Inhibition [11]
COc1cccc2sc(Nc3nnc(-c4cccs4)o3)nc12 | 3.17 µg/mL (≈ 9.6 µM) | 0.346 µg/mL (≈ 1.05 µM) | 5.09 µM | 1.25 µg/mL (≈ 3.78 µM) | 0% | 50% | 100% | 0.313 µg/mL (≈ 0.947 µM) | 1.83 µg/mL (≈ 5.54 µM) | – | –
c1ccc2c(CCNc3[nH]cnc4ncnc3-4)c[nH]c2c1 | > 8.35 µg/mL | > 8.35 µg/mL | – | > 8.35 µg/mL | 0% | 0% | 0% | 0.588 µg/mL (≈ 2.11 µM) | 1.91 µg/mL (≈ 6.87 µM) | 13.4% | –
CC1CCc2c(sc(Nc3nc4c(F)cccc4s3)c2C(N)=O)C1 (centres undefined) | 3.51 µg/mL (≈ 9.71 µM) | 2.31 µg/mL (≈ 6.39 µM) | 4.99 µM | 2.69 µg/mL (≈ 7.46 µM) | 0% | 25% | 100% | 4.66 µg/mL (≈ 12.9 µM) | > 10.8 µg/mL | – | –
CN1CCc2c(OCC(=O)N3N=C(c4cccs4)CC3c3ccc(F)cc3)cccc2C1=O (centres undefined) | 0.947 µg/mL (≈ 2.04 µM) | 4.45 µg/mL (≈ 9.6 µM) | – | 7.38 µg/mL (≈ 15.9 µM) | 0% | 0% | 90% | 2.3 µg/mL (≈ 4.96 µM) | > 13.9 µg/mL | 0% | –
COc1ccc2nc(N(CCCN(C)C)C(=O)CCCSc3ccccc3)sc2c1 | 4.66 µg/mL (≈ 10.5 µM) | 0.455 µg/mL (≈ 1.03 µM) | – | 3.35 µg/mL (≈ 7.55 µM) | 0% | 0% | 0% | 2.53 µg/mL (≈ 5.71 µM) | 4.06 µg/mL (≈ 9.16 µM) | 12.34% | –
CN1CCc2c(sc(NC(=O)C3COc4ccccc4O3)c2-c2nc3ccccc3s2)C1 (centres undefined) | 4.86 µg/mL (≈ 10.5 µM) | 0.48 µg/mL (≈ 1.04 µM) | – | 3.38 µg/mL (≈ 7.29 µM) | 0% | 66.67% | 33.33% | 2.48 µg/mL (≈ 5.35 µM) | 5.39 µg/mL (≈ 11.6 µM) | 0% | –
COc1cccc2sc(Nc3sc4c(c3C(N)=O)CCCC4)nc12 | 4.55 µg/mL (≈ 12.7 µM) | 0.947 µg/mL (≈ 2.63 µM) | 4.51 µM | 4.55 µg/mL (≈ 12.7 µM) | 12.5% | 50% | 100% | 3 µg/mL (≈ 8.35 µM) | 3.58 µg/mL (≈ 9.95 µM) | – | –
CCOc1cccc2sc(Nc3nc4ccc5sc(C)nc5c4s3)nc12 | > 12 µg/mL | > 12 µg/mL | 4.49 µM | > 12 µg/mL | 0% | 50% | 100% | > 12 µg/mL | > 12 µg/mL | – | –
Cc1nc2ccc3nc(Nc4nc5c(F)cccc5s4)sc3c2s1 | > 11.2 µg/mL | > 11.2 µg/mL | 5.21 µM | > 11.2 µg/mL | 0% | 50% | 100% | > 11.2 µg/mL | > 11.2 µg/mL | – | –
CCOC(=O)c1sc(Nc2nc3c(F)cccc3s2)nc1C | 6.9 µg/mL (≈ 20.4 µM) | > 10.1 µg/mL | 4.99 µM | > 10.1 µg/mL | 0% | 50% | 100% | > 10.1 µg/mL | > 10.1 µg/mL | – | –
CS(=O)(=O)c1ccc2nc(Nc3nc4c(F)cccc4s3)sc2c1 | > 11.4 µg/mL | > 11.4 µg/mL | 4.49 µM | 6.16 µg/mL (≈ 16.2 µM) | 0% | 25% | 100% | > 11.4 µg/mL | > 11.4 µg/mL | – | –
CC(=O)Nc1ccc2nc(Nc3nc4ccc(C(C)C)cc4s3)sc2c1 | 4.12 µg/mL (≈ 10.8 µM) | 4.49 µg/mL (≈ 11.7 µM) | 5.09 µM | 2.19 µg/mL (≈ 5.72 µM) | 0% | 25% | 100% | 2.37 µg/mL (≈ 6.2 µM) | > 11.5 µg/mL | – | –
CC(C)c1ccc2nc(Nc3nc4ccc(S(C)(=O)=O)cc4s3)sc2c1 | 3.92 µg/mL (≈ 9.71 µM) | > 12.1 µg/mL | 4.95 µM | > 12.1 µg/mL | 0% | 25% | 100% | > 12.1 µg/mL | > 12.1 µg/mL | – | –
COc1ccc(NC(=O)c2oc3ccccc3c2NC(=O)c2cccc(Cl)c2)c(OC)c1 | > 13.5 µg/mL | > 13.5 µg/mL | 4.49 µM | > 13.5 µg/mL | 25% | 0% | 100% | > 13.5 µg/mL | > 13.5 µg/mL | – | –
COC(=O)c1ccc(CSc2ccc(NC(=O)C(C)C)nn2)o1 | > 10.1 µg/mL | > 10.1 µg/mL | 6.15 µM | > 10.1 µg/mL | 0% | 0% | 100% | > 10.1 µg/mL | > 10.1 µg/mL | – | 0%

More lines, main results first:

IC50 [1] | IC50 [3] | IC50 [6] | IC50 [7] | SMILES | % Inhibition [2] | % Inhibition [4] | % Inhibition [5] | IC50 [8] | IC50 [9] | % Inhibition [10] | % Inhibition [11]
> 9.05 µg/mL | > 9.05 µg/mL | 3.54 µM | > 9.05 µg/mL | COc1cccc2c1CCN(Cc1ccc(Cl)cc1)C2=O | 0% | – | 100% | 2.48 µg/mL (≈ 8.23 µM) | > 9.05 µg/mL | 40% | –
> 10.4 µg/mL | > 11.1 µg/mL | 3.27 µM | > 10.4 µg/mL | O=C(Nc1nc2c(F)cc(F)cc2s1)c1nc2ccccc2s1 | 0% | 50% | 100% | > 10.4 µg/mL | > 10.4 µg/mL | – | –
4.64 µg/mL (≈ 9.71 µM) | > 15.3 µg/mL | 1.07 µM | > 14.3 µg/mL | Cc1c(Cl)ccc2sc(NC(=O)c3ccc(S(=O)(=O)N4CC(C)CC(C)C4)cc3)nc12 (centres undefined) | 0% | 80% | 100% | > 14.3 µg/mL | > 14.3 µg/mL | – | –
> 9.93 µg/mL | > 10.6 µg/mL | 3.97 µM | > 9.93 µg/mL | O=C(Nc1nc2c(Cl)ccc(Cl)c2s1)C1=COCCO1 | 0% | 25% | 100% | > 9.93 µg/mL | > 9.93 µg/mL | – | –
> 10.2 µg/mL | > 10.9 µg/mL | 2.5 µM | > 10.2 µg/mL | Cc1cc(C)c2sc(NC(=O)c3nc4ccccc4s3)nc2c1 | 0% | 25% | 100% | > 10.2 µg/mL | > 10.2 µg/mL | – | –
3.31 µg/mL (≈ 9.49 µM) | > 11.2 µg/mL | 2.18 µM | > 10.5 µg/mL | COc1cccc(C(=O)Nc2nnc(-c3ccc4c(c3)CCCC4)o2)c1 | 25% | 50% | 100% | > 10.5 µg/mL | > 10.5 µg/mL | – | –
6.13 µg/mL (≈ 15.5 µM) | 3.79 µg/mL (≈ 9.63 µM) | 4.49 µM | > 11.8 µg/mL | O=C(Nc1nnc(-c2ccc3c(c2)CCCC3)o1)c1cc(Cl)sc1Cl | 0% | 50% | 100% | 3.88 µg/mL (≈ 9.83 µM) | > 11.8 µg/mL | – | –
> 11 µg/mL | 3.56 µg/mL (≈ 9.71 µM) | 3.54 µM | > 11 µg/mL | CCCCc1ccc(NC(=O)CSc2cn(CC)c3ccccc23)cc1 | 0% | 0% | 100% | 2.93 µg/mL (≈ 7.99 µM) | > 11 µg/mL | – | –
> 9.52 µg/mL | 3.81 µg/mL (≈ 12 µM) | 3.44 µM | > 9.52 µg/mL | COc1cccc2sc(Nc3nc4c(s3)CCCC4)nc12 | 0% | 50% | 100% | > 9.52 µg/mL | > 9.52 µg/mL | – | –
> 9.16 µg/mL | > 9.16 µg/mL | 4.36 µM | > 9.16 µg/mL | Fc1cccc2sc(Nc3nc4c(s3)CCCC4)nc12 | 0% | 50% | 100% | > 9.16 µg/mL | > 9.16 µg/mL | – | –
> 14.2 µg/mL | > 14.2 µg/mL | 4.36 µM | > 14.2 µg/mL | CCOC(=O)c1sc(NC(=O)C(C)Sc2ncnc3ccccc23)c(C(=O)OCC)c1C (centres undefined) | 0% | 0% | 100% | > 14.2 µg/mL | > 14.2 µg/mL | – | –
> 9.41 µg/mL | > 9.41 µg/mL | 1.77 µM | > 9.41 µg/mL | O=C(Cc1cc(-c2ccc(Cl)cc2)on1)Nc1cccnc1 | 0% | 0% | 100% | 2.25 µg/mL (≈ 7.18 µM) | 1.19 µg/mL (≈ 3.8 µM) | – | 75%
0.323 µg/mL (≈ 0.949 µM) | < 0.102 µg/mL | 2.61 µM | 0.312 µg/mL (≈ 0.915 µM) | COc1ccc2nc(Nc3nc(-c4ccccn4)cs3)sc2c1 | 0% | 25% | 100% | < 0.102 µg/mL | 0.129 µg/mL (≈ 0.378 µM) | – | –
